Assay outcomes from PubChem.
Compounds with a hit are over-represented: about 2.3% of the library has one in this group of screens.
TRPC6 inh – mouse TRPC6 channel inhibitors, primary screen, cell-based, HEK293, membrane potential dye; ACh-evoked depolarization; hits give low values; AID 2553, 2010; B-score at 10 µM; 310,000 tested, 1.1% active;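 active = B-score under library mean minus 3 SD, initial fluorescence not abnormally high, positive integrated signal ratio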;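 note: B-score derived from integrated fluorescence ratio over the kinetic read; more negative B-score means stronger inhibition of depolarization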
TRPC6 activator – mouse TRPC6 channel activators, primary screen, cell-based, HEK293, membrane potential dye; Short transient receptor potential channel 6 (Mus musculus), Q61143; HEK293-TRPC6 membrane potential dye fluorescence; hits give high values; B-score at 10 µM; 310,000 tested, 0.13% active;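 active = B-score of the integrated fluorescence ratio above library mean plus 3 SD, and starting fluorescence ratio within library mean plus 5 SD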;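 note: higher score means more depolarization so channel activation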
TRPC4 PAM – positive allosteric modulators of TRPC4, primary screen, cell-based, mouse TRPC4beta, HEK293 mu-opioid, Fluo-4 calcium. 310,000 tested, 0.42% active. B-score at 10 µM. DAMGO EC20, Fluo-4 Ca2+ flux; hits give high values. AID 2227, 2009;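 active = B-score of calcium response area above 5 SD of library B-scores, with initial fluorescence ratio within 5 SD of library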
Target sequence (Q9QUQ5 whole entry, looked up): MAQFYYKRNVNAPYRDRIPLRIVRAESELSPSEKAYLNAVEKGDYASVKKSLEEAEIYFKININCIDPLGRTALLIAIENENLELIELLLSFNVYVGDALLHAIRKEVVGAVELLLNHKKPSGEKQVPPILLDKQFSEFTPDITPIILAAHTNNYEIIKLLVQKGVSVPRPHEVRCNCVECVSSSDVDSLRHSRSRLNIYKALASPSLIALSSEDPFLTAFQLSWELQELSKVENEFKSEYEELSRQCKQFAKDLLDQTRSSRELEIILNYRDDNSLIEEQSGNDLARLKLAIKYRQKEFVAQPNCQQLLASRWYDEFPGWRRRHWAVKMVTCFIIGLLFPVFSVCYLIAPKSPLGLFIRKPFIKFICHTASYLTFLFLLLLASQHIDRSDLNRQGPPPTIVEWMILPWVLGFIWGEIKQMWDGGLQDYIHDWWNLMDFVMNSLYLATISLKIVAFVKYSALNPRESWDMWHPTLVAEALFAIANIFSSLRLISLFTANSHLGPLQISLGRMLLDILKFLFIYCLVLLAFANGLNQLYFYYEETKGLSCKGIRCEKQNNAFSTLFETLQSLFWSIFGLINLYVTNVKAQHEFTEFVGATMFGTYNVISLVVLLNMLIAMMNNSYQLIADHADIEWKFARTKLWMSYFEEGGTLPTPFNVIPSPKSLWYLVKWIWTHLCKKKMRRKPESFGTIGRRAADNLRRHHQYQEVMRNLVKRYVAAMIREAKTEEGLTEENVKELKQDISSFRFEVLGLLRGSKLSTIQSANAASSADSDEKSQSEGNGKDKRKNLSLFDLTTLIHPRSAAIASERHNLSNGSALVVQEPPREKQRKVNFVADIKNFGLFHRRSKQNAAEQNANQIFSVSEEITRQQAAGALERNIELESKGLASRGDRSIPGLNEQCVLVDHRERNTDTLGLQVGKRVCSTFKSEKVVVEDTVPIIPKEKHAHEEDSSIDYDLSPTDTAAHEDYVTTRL
TRPC4 act – activators of mouse TRPC4 channel, primary screen, Fluo4 calcium, HEK293 TRPC4beta/mu-opioid cells; Short transient receptor potential channel 4 (Mus musculus), Q9QUQ5; Fluo4 calcium fluorescence; hits give high values; B-score at 10 µM; 310,000 tested, 0.49% active; AID 2237, 2010;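 active = B-score above 5 SD of library B-scores, and initial fluorescence ratio not above library mean plus 5 SD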;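 note: positive B-score marks a calcium rise read as TRPC4 activation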
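Material: HEK293 stable line with TRPC4beta plus mu-opioid receptor; technique: Fluo4 calcium-sensitive dye fluorescence, kinetic, 1 Hz baseline; timing: Fluo4 dye loading 45 min at room temperature, 110 s recording; controls: assay buffer as low control, maximal DAMGO as high control; read-out: integrated baseline-normalised fluorescence ratio, converted to per-well B score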
TRPC4 block – inhibitors of mouse TRPC4 channel, primary screen, Fluo4 calcium, HEK293 TRPC4beta/mu-opioid cells | 300,000 tested, 0.39% active | DAMGO-evoked Fluo4 calcium flux; hits give low values | AID 2247, 2010 | Short transient receptor potential channel 4 (Mus musculus), Q9QUQ5 | B-score at 10 µM;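 active = B-score over 3 SD under the library average, no early fluorescence shift, positive overall ratio signal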
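Material: HEK293 cells with stable TRPC4beta plus mu-opioid receptor expression; probe or stimulus: DAMGO in two steps, submaximal then maximal; technique: Fluo4 calcium fluorescence by kinetic imaging, 5 s 1 Hz baseline; measure: integrated fluorescence ratio relative to baseline, converted to per-well B score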
TRPC4 spec 2 – second selectivity test of TRPC6 inhibitors: effect on mouse TRPC4; HEK293 TRPC4/MOR, membrane potential dye fluorescence; channel activated by saturating DAMGO dose; shares compounds with TRPC6 inh; AID 2776; inhibition, % at 10 µM; 920 tested, 42% active;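 active = compounds whose fluorescence signal differed from control wells by over 3 SD, either direction, in both duplicate plates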
TRPC4 spec – mouse TRPC4 modulation by TRPC6 hits, confirmation, selectivity assay for TRPC6 inhibitor project, cell-based, HEK293 TRPC4/mu-opioid, membrane potential dye; 920 tested, 61% active; activity change, negative = inhibition, % at 10 µM; AID 2777, 2010; membrane potential fluorescence; shares compounds with TRPC6 inh;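 active = rise or fall in signal beyond 3 SD of buffer-only wells in both replicate plates, either sign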;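 note: integrated kinetic ratio of fluorescence range over baseline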
HEK293 MPD ctr 2-1 – nonspecific membrane potential effects, parental HEK293, confirmation, counter-screen for TRPC6 inhibitor project, cell-based, second counter screen; shares compounds with TRPC6 inh; parental HEK293 membrane potential dye fluorescence; maximal acetylcholine challenge after compound addition; signal change vs control, % at 10 µM; 920 tested, 31% active;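 active = membrane potential signal moving either way by over 3 SD of the maximum-effect control, in both duplicate plates, meaning non-specific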
HEK293 MPD ctr-1 – membrane potential modulation in parental HEK293, confirmation, counter-screen for TRPC6 inhibitor project, cell-based. AID 2780, 2010. shares compounds with TRPC6 inh. parental HEK293 membrane potential dye fluorescence. membrane potential signal change, % at 10 µM. 920 tested, 60% active;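 active = membrane potential signal shifting up or down by more than 3 SD of buffer-only wells, on both duplicate plates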
HEK293 MPD ctr-2 – parental HEK293 membrane potential modulation, confirmation, counter-screen for TRPC6 modulator project, cell-based. shares compounds with TRPC6 inh. membrane potential dye fluorescence. membrane potential signal change, % at 10 µM. 2,400 tested, 51% active;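 active = membrane potential signal moves up or down beyond 5 SD from buffer-only wells, on both duplicate plates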
HEK293 MPD ctr 2-2 – second counter-screen for TRPC6 modulators: effect in parental HEK293 cells | shares compounds with TRPC6 inh | membrane potential dye fluorescence; after compound, maximal acetylcholine stimulation | inhibition, % at 10 µM | 2,400 tested, 14% active | AID 488926;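 active = membrane potential signal drops by more than 5 SD from the mean control signal, in both duplicate plates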
TRPC4/MOR mod – TRPC4 modulation by TRPC6 hit compounds, confirmation, selectivity assay for TRPC6 modulator project, cell-based, HEK293 TRPC4/mu-opioid, membrane potential dye, mouse; 2,400 tested, 69% active; membrane potential fluorescence; shares compounds with TRPC6 inh; AID 488927, 2010; percent change from control (negative = decrease, positive = increase), % at 10 µM;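 active = membrane potential signal moved up or down beyond 5 SD of buffer control wells, in both duplicate plates, actives on both sides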
TRPC4 ctr inh 2 – second selectivity test of TRPC6 modulators against mouse TRPC4. inhibition, % at 10 µM. HEK293 TRPC4/mu-opioid, membrane potential dye fluorescence; stimulated with maximal-effect DAMGO. 2,400 tested, 55% active. AID 488928. shares compounds with TRPC6 inh;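 active = drop in membrane potential signal beyond 5 SD of the control wells in both duplicate plates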;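 note: TRPC4 counter screen for TRPC6 hits run under conditions tuned for TRPC6 not TRPC4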
TRPC6 block conf – mouse TRPC6 channel inhibitors, confirmation, HEK293 cells, membrane potential dye, duplicate | shares compounds with TRPC6 inh | AID 488960, 2010 | ACh-evoked depolarization | inhibition, % at 10 µM | 3,300 tested, 43% active;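 active = fluorescence ratio falls more than 5 SD below the full-stimulation control mean, in both duplicate runs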;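 note: integrated fluorescence ratio of peak minus minimum over baseline after agonist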
TRPC6 act conf – mouse TRPC6 channel activators, confirmation, HEK293 cells, membrane potential dye, duplicate; activation, % at 10 µM; AID 488961, 2010; HEK293-TRPC6 membrane potential dye fluorescence, FDSS; shares compounds with TRPC6 inh; 2,800 tested, 11% active;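 active = ratio signal rise beyond 5 SD above unstimulated control wells' mean, seen in both duplicate runs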
Hits are given with their value; . = inactive; / = no result shown; + = active, no number.

SMILES	TRPC6 inh	TRPC6 activator	TRPC4 PAM	TRPC4 act	TRPC4 block	HEK293 MPD ctr-2	HEK293 MPD ctr 2-2	TRPC4/MOR mod	TRPC4 ctr inh 2	TRPC6 block conf	TRPC6 act conf	others
c1ccc2c3c([nH]c2c1)C1(CCNCC1)NCC3	.	.	.	.	.	/	/	/	/	/	/
Cc1ccccc1CCNCc1ccc(Br)cc1	.	.	.	.	.	/	/	/	/	/	/
O=[N+]([O-])c1ccc(N2CCCNCC2)c2ncccc12	-11.3	.	.	138	.	-444.5%	110.5%	-51.5%	79.0%	96.5%	.
COc1cc(C[C@@H](C)N)c(OC)cc1I	-5.15	.	.	.	.	.	.	.	41.5%	41.5%	.
COc1ccc(CCNCc2c(OC)ccc3ccccc23)cc1	-7.05	.	.	.	.	/	/	/	/	65.3%	/	TRPC4 spec 2=69.0%;TRPC4 spec=46.7%;HEK293 MPD ctr 2-1=.;HEK293 MPD ctr-1=23.9%
CC(=O)N1CCN(c2ccc([N+](=O)[O-])cc2C=C2C(=O)NC(=O)NC2=O)CC1	.	.	.	.	.	/	/	/	/	/	/
CCN1CCN(c2ncnc3ccc(Br)cc23)CC1	-7.62	.	.	.	.	/	/	/	/	.	.	TRPC4 spec 2=.;TRPC4 spec=.;HEK293 MPD ctr 2-1=.;HEK293 MPD ctr-1=-192.5%
Clc1ccc(-c2nc3ccc(Cl)cn3c2CN2CCCCC2)cc1	.	.	.	.	.	/	/	/	/	/	/
Cc1nc2ccccc2c(=O)n1/N=C/c1cc(Br)cc(Br)c1O	.	.	.	.	.	/	/	/	/	/	/
O=P1(Oc2ccccc2)OCCCS1 (centres undefined)	.	.	.	.	.	/	/	/	/	/	/
Cc1cc(OCC(=O)N2CCC(C(=O)O)CC2)c2c3c(c(=O)oc2c1)CCCC3	.	.	.	.	.	/	/	/	/	/	/
O=c1cc(CN2CCNCC2)nc2sccn12	.	.	.	.	.	/	/	/	/	/	/
Cc1cccc(CCNCc2cc3cccc(C)c3[nH]c2=O)c1	-10.1	.	.	.	.	/	/	/	/	102.4%	.	TRPC4 spec 2=15.0%;TRPC4 spec=-12.9%;HEK293 MPD ctr 2-1=25.0%;HEK293 MPD ctr-1=.
CC1CCCCC1NC1CCN(C)CC1 (centres undefined)	.	.	.	.	.	/	/	/	/	/	/
Cc1cccc(N2CCc3c2nc2ccccc2c3N)c1	-13.7	.	.	.	-7	-192.0%	74.5%	-49.0%	97.5%	81.0%	.
Cc1nonc1OCCNCCNc1ccc([N+](=O)[O-])c2cccnc12	-5.14	.	.	.	.	-179.5%	.	-37.5%	75.0%	48.0%	.
COc1ccc(-[n+]2c(-c3ccccc3)cc(-c3ccc(C)cc3)cc2-c2ccccc2)cc1	-9.12	.	.	.	.	/	/	/	/	70.4%	/	TRPC4 spec 2=.;TRPC4 spec=16.9%;HEK293 MPD ctr 2-1=.;HEK293 MPD ctr-1=17.5%
CN1CC(C(=O)c2ccc(Cl)cc2)C(c2ccc(N(C)C)cc2)C1 (centres undefined)	-6.46	.	.	.	.	.	.	.	50.0%	50.5%	.
CCOC(=O)c1c(C=O)c2ccccc2n1Cc1ccccc1	.	.	.	.	.	/	/	/	/	/	/
COc1ccn(C)c(=O)c1C#N	.	.	.	.	.	/	/	/	/	/	/
COc1ccc(CCC(=O)N2C[C@H]3C[C@@H](C2)c2cccc(=O)n2C3)cc1	.	.	.	.	.	/	/	/	/	/	/
Cc1[nH]c2ccccc2c1CCCNC1CCCCC1	-5.66	.	.	.	.	.	.	.	44.0%	.	.
CCCCn1c(C)c(C(=O)OCC)c2c(CN3CCOCC3)c(O)ccc21	-5.26	.	.	.	.	-88.5%	.	-12.5%	66.5%	62.5%	.
COc1cc2c(cc1OC)-c1c(OC)c(OC)c(OC)c3ccnc(c13)C2=O	-7.04	.	.	.	.	-141.5%	.	-29.0%	73.5%	56.5%	.
O=C(c1ccc(C(F)(F)F)cc1)C1CCCN(C2CCSCC2)C1 (centres undefined)	-7.75	.	.	.	.	/	/	/	/	.	/	TRPC4 spec 2=.;TRPC4 spec=14.6%;HEK293 MPD ctr 2-1=.;HEK293 MPD ctr-1=8.5%
CCOCN(C(=O)CCl)c1c(C)cccc1CC	.	.	.	.	.	/	/	/	/	/	/
CN1CCC2(CC1)CC(NC=O)c1ccccc1O2 (centres undefined)	.	.	.	.	.	/	/	/	/	/	/
CC(C)(C)C(=O)OC[N+](C)(C)CCOC(=O)C(O)(c1ccccc1)C1CCCC1 (centres undefined)	-5.6	.	.	.	.	.	83.0%	.	.	86.0%	.
